For one assay, the system named is NCI-H460. The assay can be described thus: Cytotoxicity against human NCI-H460 cells assessed as cell viability measured after 48 hrs by MTT assay. The class given is functional, cell-based. Particulars: NCI-H460, 48 h. On the technique in general: Tetrazolium dyes change colour on reduction, which living cells bring about.
The subject of the next assay is K562. The assay can be described thus: Cytotoxicity against human K562 cells assessed as cell viability measured after 48 hrs by MTT assay. The assay is classed as functional, cell-based. Particulars: K562, 48 h. In a few lines:
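Cells were seeded at 5×10^4 cells/mL and kept in suspension 2 h before dosing. Compounds were added from DMSO at final 0.01–100 μM (tenfold series) for 48 h. MTT was applied, then isopropanol-HCl, with OD read at 490 and 630 nm. IC50 was obtained from OD.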

The target in assay [1] is T1, NAD-dependent protein deacetylase sirtuin-1 (Homo sapiens, UniProt Q96EB6).
T1 sequence (Q96EB6 whole entry): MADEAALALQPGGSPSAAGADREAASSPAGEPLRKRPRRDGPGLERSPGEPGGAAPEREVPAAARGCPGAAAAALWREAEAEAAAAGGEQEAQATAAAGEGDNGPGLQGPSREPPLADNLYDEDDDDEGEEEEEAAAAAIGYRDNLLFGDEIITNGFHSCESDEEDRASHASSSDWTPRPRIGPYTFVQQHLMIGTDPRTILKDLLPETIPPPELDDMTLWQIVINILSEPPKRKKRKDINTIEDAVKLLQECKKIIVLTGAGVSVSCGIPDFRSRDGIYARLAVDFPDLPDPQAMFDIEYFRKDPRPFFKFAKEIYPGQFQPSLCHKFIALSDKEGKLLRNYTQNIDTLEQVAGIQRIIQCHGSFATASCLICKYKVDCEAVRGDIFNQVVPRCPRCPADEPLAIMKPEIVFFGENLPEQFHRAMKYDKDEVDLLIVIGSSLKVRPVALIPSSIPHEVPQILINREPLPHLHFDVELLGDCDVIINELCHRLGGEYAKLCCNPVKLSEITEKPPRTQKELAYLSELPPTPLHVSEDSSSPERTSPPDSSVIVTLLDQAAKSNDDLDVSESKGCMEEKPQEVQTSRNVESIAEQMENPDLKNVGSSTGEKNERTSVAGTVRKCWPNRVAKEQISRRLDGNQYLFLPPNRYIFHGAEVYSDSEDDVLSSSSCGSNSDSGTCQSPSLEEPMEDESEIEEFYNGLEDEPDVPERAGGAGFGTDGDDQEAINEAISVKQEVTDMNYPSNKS
The assay can be described thus: Inhibition of recombinant human SIRT1 (193 to 741 residues) expressed in Escherichia coli expression system using RHKK(Ac)W-NH2 as substrate measured after 2 hrs by HPLC method.

The next assay deals with HEK-293T. The assay can be described thus: Cytotoxicity against human HEK293T cells assessed as cell viability measured after 48 hrs by MTT assay. The class given is cell-based.
Another assay has as its system HT-29. The assay can be described thus: Cytotoxicity against human HT-29 cells assessed as cell viability measured after 48 hrs by MTT assay. The class given is functional, cell-based. Particulars: HT-29, 48 h. In a few lines:
(§1)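 Cells were seeded at 5×10^4 cells/mL and allowed to adhere for 24 h. Compounds in DMSO were tested at final 0.01, 0.1, 1, 10 and 100 μM for 48 h. MTT was then added, followed by isopropanol-HCl. OD was read at 570/630 nm, and IC50 was calculated from OD.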

Another assay has as its system HUVEC. The assay can be described thus: Cytotoxicity against human HUVEC cells assessed as cell viability measured after 48 hrs by MTT assay. The assay is classed as cell-based. In a few lines:
as §1

A further assay relates to HepG2. The assay can be described thus: Cytotoxicity against human HepG2 cells assessed as cell viability measured after 48 hrs by MTT assay. The assay is classed as functional, cell-based. As to conditions: HepG2, 48 h.
The test system of the next assay is A549. The assay can be described thus: Cytotoxicity against human A549 cells assessed as cell viability measured after 48 hrs by MTT assay. The class given is functional, cell-based. Particulars: A549, 48 h. In a few lines:
as §1

Assay [2] deals with T2, NAD-dependent protein deacetylase sirtuin-2 (Homo sapiens) (UniProt Q8IXJ6).
T2 sequence (whole entry): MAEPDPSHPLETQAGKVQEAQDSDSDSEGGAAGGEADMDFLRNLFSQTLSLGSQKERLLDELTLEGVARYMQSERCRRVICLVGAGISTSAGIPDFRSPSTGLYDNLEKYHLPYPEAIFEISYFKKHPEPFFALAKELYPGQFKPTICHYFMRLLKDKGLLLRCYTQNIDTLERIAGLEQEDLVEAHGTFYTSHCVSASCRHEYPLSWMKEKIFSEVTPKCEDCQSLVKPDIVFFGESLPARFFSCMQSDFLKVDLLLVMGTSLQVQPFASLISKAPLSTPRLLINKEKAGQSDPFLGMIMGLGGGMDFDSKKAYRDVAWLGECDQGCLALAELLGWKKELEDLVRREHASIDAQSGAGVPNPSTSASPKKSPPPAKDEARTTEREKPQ
The assay can be described thus: Inhibition of recombinant human SIRT2 expressed in baculovirus infected SF9 cells expression system using RHKK(Ac)W-NH2 as substrate at 10 uM measured after 20 mins by HPLC method. In a few lines: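 SIRT2 at about 100 nM (nominal) started the reaction, without preincubation, in kit buffer pH 8.0 with 2 mM NAD+ and 250 μM RHKK(Ac)W-NH2. Final DMSO was 1%. Reactions ran 20 min at 37 °C, keeping conversion at 2–8%, and were stopped with TFA. Substrate and product were separated by C18 HPLC (10–50% B gradient) and detected at 220 nm. Peak areas gave % conversion. Results were reported as IC50 (95% CI) or % inhibition (SD), from at least duplicates.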

In a further assay the test system is MCF7. The assay can be described thus: Cytotoxicity against human MCF7 cells assessed as cell viability measured after 48 hrs by MTT assay. The assay is classed as functional, cell-based. Particulars: MCF7, 48 h.
The test system of another assay is HCT-116. The assay can be described thus: Cytotoxicity against human HCT-116 cells assessed as cell viability measured after 48 hrs by MTT assay. As to conditions: HCT-116, 48 h. The assay is classed as functional, cell-based.
Assay [3] has as its target T3, NAD-dependent protein deacetylase sirtuin-2 (Homo sapiens, UniProt Q8IXJ6).
T3 sequence (Q8IXJ6 whole entry): T2 sequence (whole entry)
The assay can be described thus: Inhibition of recombinant human SIRT2 expressed in baculovirus infected SF9 cells expression system using RHKK(Ac)W-NH2 as substrate measured after 20 mins by HPLC method.

Usually IC50 stands for the midpoint of a concentration-inhibition curve. A word on the inhibition: it is the change of the read-out against control, counted positive when it falls. As for `NC(=O)Cc1cc2cc(Cl)ccc2[nH]1`, the IC50 was above 100 µM with NCI-H460; above 100 µM with K562; 90 µM in [1]; above 100 µM in the assay on HEK-293T; above 100 µM in the assay on HT-29; above 100 µM in the assay with HUVEC. In addition, the half-inhibitory concentration (IC50) in the assay with HepG2, with A549, with MCF7 and in the assay on HCT-116 was above 100 µM throughout. Also, the inhibition in [2] worked out at 1.7%.
Take `CC[C@@]1(O)C(=O)OCc2c1cc1n(c2=O)Cc2cc3ccccc3nc2-1` [CAMPTOTHECIN]: the IC50 with NCI-H460 is 0.12 µM; with K562, 0.32 µM; in the assay with HEK-293T it was 5.65 µM; in the assay with HT-29, above 100 µM; in the assay on HUVEC it was below 0.01 µM; in the assay on HepG2, 0.04 µM. For the same molecule, the half-inhibitory concentration (IC50) with A549 came out at 1.56 µM; with MCF7, 1.67 µM; in the assay on HCT-116, 0.05 µM.
Consider `NC(=O)Cc1[nH]c2ccc(Cl)cc2c1Cc1ccccc1`, for which the IC50 in assay [3] worked out at 0.93 µM.
As to `NC(=O)Cc1[nH]c2ccc(Cl)cc2c1CC(N)=O`, the IC50 (in the assay with NCI-H460; with K562; in assay [1]; with HEK-293T; in the assay with HT-29; with HUVEC) was above 100 µM throughout. In addition, the IC50 with HepG2, in the assay with A549, with MCF7 and with HCT-116 was above 100 µM throughout.
As to `CCc1c(CC(N)=O)[nH]c2ccc(Cl)cc12`, the IC50 in the assay with NCI-H460 was 70 µM; with K562, 87 µM; in [1], 14 µM; in the assay on HEK-293T it was 77 µM; with HT-29, above 100 µM; with HUVEC, 58 µM. Also, the IC50 is above 100 µM in the assay with HepG2, above 100 µM in the assay with A549, above 100 µM with MCF7 and 52 µM in the assay with HCT-116. Also, the inhibition in assay [2] was -5.5%.
Regarding `NC(=O)C1CCCc2c1[nH]c1ccc(Cl)cc21` (configuration not stated), the IC50 in the assay with NCI-H460 is 48 µM; in the assay with K562, 60 µM; in the assay on HEK-293T it was 51 µM; in the assay with HT-29 it was above 100 µM; in the assay with HUVEC it was 15 µM; in the assay on HepG2, 44 µM. Also, the IC50 in the assay on A549 amounted to 29 µM; with MCF7, 37 µM; in the assay with HCT-116 it was 37 µM. For the same molecule, the inhibition in assay [2] was found to be 84%.
